PGC1a acetyl inh: PGC1a acetylation modulation, inhibitor mode; U2OS PGC1a acetylation, AlphaScreen anti-acetyl-lysine; with virally co-expressed GCN5 acetyltransferase; inhibition, % at 15.6 µM; actives 0.17% (n = 350,000); AID 651687;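 active = every replicate shows inhibition of at least 40%; inconclusive = mean inhibition at least 40% but some replicate below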;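 note: 0% = neutral control wells and 100% = positive control wells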
FGF22 binding: FGF22 (human) thermal shift binding; activity (Tm shift, normalised), % at 9.99 µM; actives 1.5% (n = 340,000); recombinant FGF22 thermal shift, SYPRO orange fluorescence; percent of sucrose octasulfate shift, DMSO zero; AID 651658;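 active = mean Tm shift, scaled 0 neutral to 100 positive control, at about 1.3% or above, every replicate too, limit read from the data; inconclusive = no clear call, values can overlap the other calls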
Target sequence (Q9HCT0 whole entry, looked up): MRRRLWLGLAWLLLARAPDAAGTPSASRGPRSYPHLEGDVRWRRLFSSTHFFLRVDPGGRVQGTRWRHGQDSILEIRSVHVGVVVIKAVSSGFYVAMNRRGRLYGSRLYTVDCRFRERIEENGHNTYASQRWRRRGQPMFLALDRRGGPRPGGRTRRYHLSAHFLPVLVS
FN deposition inh: fibronectin deposition inhibition. actives 0.086% (n = 350,000). inhibition, % at 12.6 µM. AH1F fibroblasts, Alexa488-fibronectin deposition fluorescence, overnight;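 active = mean inhibition across replicates of 30% or more, regardless of how many single replicates reach that level; inconclusive = mean under 30% yet at least half of replicates reach 30%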;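 note: positive control wells lacked labelled fibronectin entirely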
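Assay system: AH1F fibroblasts assembling fluorescent fibronectin matrix; Amount: 10000 AH1F cells per well; Buffer or medium: DMEM, 2% serum; Probe or stimulus: Alexa488-fibronectin, 24 nM final in well; Doses: single compound dose, delivered by pin transfer; Incubation: 1 h adhesion, overnight exposure; Measured by: fluorescence 485/525 nm; Read-out: fibronectin deposition inhibition.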
ERAP1 inh: ERAP1 (human) enzyme inhibition; inhibition, % at 10.7 µM; Q9NZ08; recombinant ERAP1, Leu-AMC fluorescence, 60 min; actives 0.15% (n = 340,000); AID 652197;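 active = mean replicate inhibition of at least 30%, or all replicates individually reaching that 30% level; inactive = mean below 30% and not every replicate reaching it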;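 note: 0% = neutral control wells and 100% = L-leucinethiol positive control wells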
SIRT5 block: blocks human SIRT5 desuccinylation of peptide; Q9NXA8; Purified SirT5, succinyl-peptide AMC, trypsin-coupled fluorescence; inhibition, % at 15 µM; actives 1.1% (n = 330,000); AID 652115; in the data active = inhibition above about 15%; inconclusive = no clear call, values can overlap the other calls
Target sequence (Q9NXA8 whole entry, looked up): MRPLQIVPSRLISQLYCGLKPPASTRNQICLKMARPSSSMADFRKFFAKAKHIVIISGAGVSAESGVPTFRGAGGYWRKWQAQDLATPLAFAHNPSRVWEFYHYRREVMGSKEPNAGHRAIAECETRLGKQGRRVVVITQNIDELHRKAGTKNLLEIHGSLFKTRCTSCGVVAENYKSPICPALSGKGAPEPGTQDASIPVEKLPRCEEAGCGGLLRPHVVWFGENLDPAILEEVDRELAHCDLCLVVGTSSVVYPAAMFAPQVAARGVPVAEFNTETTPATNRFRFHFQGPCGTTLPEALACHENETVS
* hit, by the source's call; u = inconclusive; x = no result given. In the library only some 2.2% were active in any assay of this set; here they are far more common.

SMILES | PGC1a acetyl inh | FGF22 binding | FN deposition inh | ERAP1 inh | SIRT5 block
CCN1CCN(Cc2c(O)ccc3c(C)cc(=O)oc23)CC1 | 0.6 | 0.0 | 1.0 | 32.8* | -129.3
CCCC(=O)Nc1ccc2c(c1)OC[C@H](C)N(Cc1nccs1)C[C@@H](C)[C@H](OC)CN(C)C2=O | -15.0 | x | -17.5 | x | x
CNC(=O)c1sc(-c2ccccc2)nc1C | -5.4 | x | x | x | x
C[C@H](O)C#Cc1ccc2c(c1)O[C@H](CN(C)C(=O)Nc1ccccc1)[C@H](C)CN([C@@H](C)CO)S2(=O)=O | 20.4 | 0.7 | 4.3 | 2.3 | 1.0
Cc1ccnc(NCc2cccc3ccccc23)c1 | x | -0.1 | 8.7 | -0.3 | 53.5*
O=C1Nc2ccccc2C(=O)N2[C@H](c3ccccc3)[C@@H]3C(=O)N(Cc4ccccc4)C(=O)[C@@H]3[C@H]12 | -1.1 | 0.0 | -5.5 | 0.1 | 15.8*
CC=Cc1ccc2n(c1=O)C[C@H]1[C@H](CO)[C@@H](C(=O)N[C@@H](C)c3ccccc3)[C@@H]2N1Cc1ccncc1 (mixture of isomers) | x | 15.8* | x | 1.9 | -7.3
C[C@@H]1CN([C@@H](C)CO)C(=O)c2cc(NC(=O)Cc3ccccc3)ccc2O[C@@H](C)CCCCO[C@H]1CN(C)Cc1ccc2c(c1)OCO2 | -1.8 | -0.1 | x | 3.6 | 0.0
COc1ccccc1S(=O)(=O)N(C)C[C@@H]1Oc2cc(C#CCC(C)C)ccc2S(=O)(=O)N([C@H](C)CO)C[C@H]1C | 4.9 | -0.4 | x | 2.7 | 28.3*
O=c1oc2c(CN3CCOCC3)c(O)ccc2c2c1CCC2 | x | x | -3.0 | x | x
O=C(/C=C/c1cccc([N+](=O)[O-])c1)Nc1cccc(NC(=O)c2ccco2)c1 | x | -0.1 | 4.6 | -2.5 | 1.5
O=C1NCCCN1Cc1ccc(F)cc1 | 1.2 | x | -0.5 | x | x
O=C(C[C@@H]1CC[C@H]2[C@@H](COC[C@H](O)CN2CC2CCCC2)O1)NCC1CC1 | -1.1 | x | -12.6 | 0.7 | -1.6
CNC[C@@H]1Oc2ccc(NS(=O)(=O)c3ccc(OC)cc3)cc2CC(=O)N([C@@H](C)CO)C[C@@H]1C | 1.7 | 0.2 | x | 7.1 | -0.9
CCCNC(=O)N(C)C[C@H]1Oc2cc(-c3ccccc3F)ccc2S(=O)(=O)N([C@@H](C)CO)C[C@H]1C | -2.1 | -0.2 | -0.1 | 0.3 | -5.1
Cn1c(=O)c(C(=O)CSc2ccccc2)c(N)n(Cc2ccccc2)c1=O | -4.4 | 43.0* | -0.8 | 1.6 | 0.0
C[C@@H]1CN([C@@H](C)CO)C(=O)c2cc(C#CCN(C)C)cnc2O[C@@H]1CN(C)S(=O)(=O)c1ccccc1 | -3.2 | x | -14.6 | -3.8 | 0.6
COc1ccc(S(=O)(=O)N[C@H]2C=C[C@@H](CC(=O)NCCc3ccccc3)O[C@@H]2CO)cc1 | -2.0 | 0.0 | x | -1.0 | 0.2
O=C(C[C@@H]1C=C[C@@H](NC(=O)Nc2ccc(F)cc2)[C@@H](CO)O1)NCc1cccc(F)c1 | -9.9 | 0.2 | -12.6 | 0.0 | 1.9
C[C@@H]1CN([C@@H](C)CO)C(=O)c2cccc(NC(=O)Nc3ccccc3)c2O[C@H]1CN(C)C(=O)Nc1ccc2c(c1)OCO2 | 7.0 | -0.8 | x | -1.6 | -8.4
O=C(/C=C/c1ccccc1Cl)Nc1cccc(O)c1 | x | 0.8 | 13.4 | 8.4 | 4.0
Cn1c(CN2CCCC2)c(C#N)c2ccccc21 | x | 43.2* | -0.5 | 1.9 | -5.0
Cc1cc(C)n2nc(C(=O)N3CCN(c4ccc([N+](=O)[O-])cc4)CC3)nc2n1 | -0.8 | 0.3 | 6.3 | 40.9* | 2.3
CS(=O)(=O)N1CCN(c2ccccc2[N+](=O)[O-])CC1 | 0.2 | 43.3* | 5.3 | -0.9 | 1.3
NS(=O)(=O)c1ccc(N/N=C/c2ccc(O)cc2O)c([N+](=O)[O-])c1 | 2.6 | -0.2 | 6.6 | x | 14.4
SMILES | PGC1a acetyl inh | FGF22 binding | FN deposition inh | ERAP1 inh | SIRT5 block
Cc1ccc(S(=O)(=O)Nc2cccc3c2O[C@H](CN(C)Cc2ccc(C(=O)Nc4ccccc4N)cc2)[C@@H](C)CN([C@@H](C)CO)C3=O)cc1 | 0.7 | 1.4* | x | 2.3 | x
C[C@@H]1CN([C@@H](C)CO)C(=O)c2cccc(NC(=O)Nc3ccc4c(c3)OCO4)c2O[C@H]1CN(C)C | 12.2 | -0.1 | x | 0.5 | -4.2
O=C(NC1CCCCC1)N1CCc2ccccc2C1 | x | 0.0 | x | -0.1 | x
C[C@@H]1CCCCO[C@H](CN(C)C(=O)Cc2ccccc2)[C@@H](C)CN([C@H](C)CO)C(=O)c2cc(NC(=O)Nc3ccc(F)cc3)ccc2O1 | 13.4 | -0.6 | x | -4.0 | 2.2
O=C(c1cc2cc([N+](=O)[O-])ccc2oc1=O)N1CCOCC1 | 0.0 | 43.2* | -0.6 | -7.8 | -0.4
C[C@@H]1CN([C@H](C)CO)C(=O)CCCn2nncc2CO[C@@H]1CN(C)CC1CCCC1 | 3.1 | 0.0 | -5.1 | 0.2 | -2.3
CO[C@@H]1CN(C)C(=O)c2ccc(NC(=O)C3CCC3)cc2OC[C@H](C)N(Cc2nccs2)C[C@H]1C | x | -0.2 | -9.0 | -3.4 | 1.4
COc1ccc(CC(=O)NC(C)c2nnc(SCC(=O)Nc3cc(C)ccc3OC)n2C)cc1 (stereo not given) | x | 1.6* | -3.9 | 3.2 | -0.7
C=CCNC(=S)NC(CC(=O)OC)c1ccc2c(c1)OCO2 (stereo not given) | 4.9 | 42.9* | 5.6 | 1.8 | -4.4
CN(c1nc2nonc2nc1NC1CC1)C1CCOC1 (stereo not given) | x | 43.1* | 3.8 | 2.9 | -0.6
Cc1ccc(C(=O)Nc2c(C)cc(-c3ccccc3)oc2=O)cc1 | -12.9 | 43.1* | 15.6 | 1.1 | -6.3
Cc1c(C=O)c2ccccc2n1CC(=O)NC(C)c1ccccc1 (stereo not given) | 1.8 | 43.2* | -3.9 | -4.2 | 0.7
C[C@@H](NC(=O)[C@@H]1[C@@H](CO)[C@@H]2Cn3c(ccc(C4=CCCCC4)c3=O)[C@H]1N2)c1ccccc1 | 0.9 | -0.2 | x | 1.4 | -20.7
CC(C)CC#Cc1ccc2c(c1)O[C@H](CN(C)S(=O)(=O)c1cccc(F)c1)[C@H](C)CN([C@H](C)CO)S2(=O)=O | -12.5 | 0.2 | x | -2.4 | 20.7*
COc1cc([N+](=O)[O-])ccc1NC(=O)NCc1ccco1 | x | 43.9* | 2.1 | -1.7 | 0.4
Cc1cc(F)ccc1NC(=O)C1CSC2(C)CCC(=O)N12 (stereo not given) | x | 0.1 | -3.7 | 1.9 | 18.0*
C[C@@H]1CN([C@H](C)CO)C(=O)c2cc(NC(=O)Nc3ccccc3)ccc2O[C@@H]1CN(C)C(=O)Nc1cccc2ccccc12 | 4.6 | -0.1 | x | -4.8 | 3.7
CO[C@H]1CN(C)C(=O)c2cc(NC(C)=O)ccc2OC[C@@H](C)N(C(=O)Cc2cccnc2)C[C@H]1C | 1.8 | 0.2 | -2.6 | 1.7 | -0.8
COc1ccc(NC(=O)Nc2cccc3c2O[C@@H](CN(C)Cc2ccc(Cl)c(Cl)c2)[C@H](C)CN([C@@H](C)CO)C3=O)cc1 | 5.6 | x | 9.8 | x | x
CC1CCC(C(C)C)C(OC(=O)Cn2c(-c3ccc(Br)cc3)[n+](C)c3ccccc32)C1 (stereo not given) | -45.1 | 0.1 | 20.7 | 19.6 | -3.1
N#CNC(=Nc1ccc(F)cc1)SCc1ccccc1 | x | 44.1* | 3.3 | -1.5 | -0.5
C[C@@H]1CN([C@@H](C)CO)C(=O)c2cc(NC(=O)Cc3cn(C)c4ccccc34)ccc2O[C@H]1CN(C)C | 4.8 | 0.5 | x | 0.4 | 2.4
O=C(CC1CC1)N1[C@H](CO)[C@H]2c3ccccc3N(S(=O)(=O)c3ccccc3)C[C@H]21 | -3.8 | 0.2 | x | -2.7 | -0.7
